Experimental data taken from ChEMBL document CHEMBL1255434, “Heat stress cognate 70 host protein as a potential drug target against drug resistance in hepatitis B virus” (Antimicrob Agents Chemother, 2010).
Activity calls are given as the source filed them. No cut-off for these calls is given here.

How the values were obtained:
Hepatitis B virus [1] = test: Antiviral activity against Hepatitis B virus infected in human HepG2(2.2.15) cells assessed as decrease in intracellular viral DNA level at 2.16 uM after 72 hrs by RT-PCR analysis; format: functional, organism-based
Outline: (§1)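 HepG2.2.15 cells (HBV genome-transfected, MEM + 10% FBS) treated 72 h with drug alone or in two-drug combination. Entecavir 0.6 μg/ml (2.16 μM), adefovir 3 μg/ml (5.9 μM), lamivudine 3 μg/ml (13 μM), oxymatrine 30 μg/ml (113 μM). Intracellular HBV DNA by SYBR Green real-time PCR, relative to untreated. Experiment repeated twice; means and SD, Student's t test.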

[2] = Decrease in HscA70-mRNA expression in Hepatitis B virus infected in human HepG2(2.2.15) cells at 13 uM after 24-36 hrs by RT-PCR analysis; format: functional, cell-based
Hepatitis B virus [3] = test: Antiviral activity against Hepatitis B virus infected in human HepG2(2.2.15) cells assessed as decrease in intracellular viral DNA level at 13 uM after 72 hrs by RT-PCR analysis; format: functional, organism-based; outline: as §1

Row | Structure (SMILES) | Activity (Hepatitis B virus [1]) | Activity [2] | Activity (Hepatitis B virus [3])
1 | C=C1[C@H](CO)[C@@H](O)C[C@@H]1n1cnc2c(=O)[nH]c(N)nc21 | Active | – | –
2 | Nc1ccn([C@@H]2CS[C@H](CO)O2)c(=O)n1 | – | inactive | Active
